The text below walks through data of ChEMBL document CHEMBL1137687, “Anti-HIV evaluation of benzo[d]isothiazole hydrazones” (Eur J Med Chem, 2009).

Structures are written as SMILES. A value given as a limit tells only on which side of the number the result lay.

Data set [1] concerns Human immunodeficiency virus 1. Briefly: Antiviral activity against wild type HIV1 3B assessed as protection as protection against virus-induced cytopathogenicity after 4 days by MTT assay. The format is functional. As to conditions: Human immunodeficiency virus 1, 3B, 96 h. An outline of the steps:
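HIV-1 IIIB from supernatants of persistently infected H9/IIIB cells. MT-4 cells, 1 × 10⁴ per well in RPMI 1640 with 10% FCS, exposed to serial compound dilutions (100 mM DMSO stock diluted in medium). Virus inoculum sized in CCID₅₀ to give complete cytopathogenicity by day 4. Incubated at 37 °C, then viability read by MTT. EC₅₀ taken as concentration giving 50% protection from virus-induced cytopathogenicity.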
(In general: Protection from cytopathic effect is a common read-out in antiviral testing.)

Data set [2] deals with Human immunodeficiency virus 1. As to the kind of experiment: Antiviral activity against NNRTI-resistant HIV1 3B with reverse transcriptase K103N+Y181C mutation in human MT4 cells assessed as protection against virus-induced cytopathogenicity after 4 days by MTT assay. The format is functional, organism-based. As to conditions: Human immunodeficiency virus 1, 3B, MT4, 96 h. An outline of the steps: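 MT-4 cells (RPMI 1640, 10% FCS, 37 °C, 5% CO2), 1×10⁴/well, with compound serial dilutions from 100 mM DMSO stock, infected with K103N+Y181C virus (NIH A17, from IIIB passaged in H9 cells with BI-RG 587; stock 2.1×10⁷ CCID50/mL) at dose giving full cytopathogenicity by day 4. MTT viability; EC50 = 50% protection.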

Data set [3] has as its system Human immunodeficiency virus 1. Briefly: Antiviral activity against NNRTI-resistant HIV1 3B with reverse transcriptase K103R+V179D+P225H mutation in human MT4 cells assessed as protection against virus-induced cytopathogenicity after 4 days by MTT assay. The format is functional, organism-based. The settings on record: Human immunodeficiency virus 1, 3B, MT4, 96 h. An outline of the steps:
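K103R+V179D+P225H (EFV^R) virus, from IIIB passaged in MT-4 cells under efavirenz; stock 4.0×10⁷ CCID50/mL. Added to 1×10⁴ MT-4 cells/well (RPMI 1640, 10% FCS, 37 °C, 5% CO2) with compound dilutions from 100 mM DMSO stock, amount causing complete cytopathogenicity at day 4. Viability by MTT; EC50 = concentration giving 50% protection.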

The nature of data set [4]: Cytotoxicity against mock-infected human MT4 cells after 4 days by MTT assay. The format is cell-based. An outline of the steps:
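Mock-infected MT-4 cells, 1 × 10⁴ per well in RPMI 1640 with 10% FCS, 37 °C, 5% CO₂. Exposed to serial compound dilutions from a 100 mM DMSO stock diluted in medium, in parallel with the antiviral assay. Viability read by MTT. CC₅₀ taken as concentration reducing viability of mock-infected cells by 50%.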

The subject of data set [5] is Human immunodeficiency virus 1. As to the kind of experiment: Antiviral activity against NNRTI-resistant HIV1 with reverse transcriptase Y181C mutation in human MT4 cells assessed as protection against virus-induced cytopathogenicity after 4 days by MTT assay. The format is functional, organism-based. The settings on record: Human immunodeficiency virus 1, MT4, 96 h. An outline of the steps: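 Y181C virus (NIH N119) came from an AZT-sensitive clinical isolate passaged in CEM then MT-4 cells with nevirapine; stock 1.2×10⁸ CCID50/mL. It infected 1×10⁴ MT-4 cells/well (RPMI 1640, 10% FCS, 37 °C, 5% CO2) with compound dilutions from 100 mM DMSO stock, at a dose giving full cytopathogenicity by day 4. Readout MTT; EC50 = 50% protection.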

Usually EC50 stands for the concentration that produces a half-maximal response. Usually CC50 stands for the concentration giving 50% cytotoxicity. A higher CC50 goes with lower toxicity to the cells. Take `O=c1c2ccccc2sn1/N=C/c1ccco1`: the EC50 in data set [1], in data set [2], in data set [3] and in data set [5] was > 18 µM in each case. The compound also had a CC50 at 96 h in data set [4] of 18 µM.

Consider `O=c1c2ccccc2sn1/N=C/c1ccc2c(c1)OCO2`, for which the EC50 in data set [1], in data set [2], in data set [3] and in data set [5] was > 17 µM each time. Moreover, the CC50 at 96 h in data set [4] came out at 17 µM.

`Cc1ccc2sn(/N=C/c3cccc(F)c3)c(=O)c2c1`: the EC50 in data set [1], in data set [2], in data set [3] and in data set [5] was > 30 µM throughout. The CC50 at 96 h in data set [4] stood at 30 µM.

Take `Cc1ccc2sn(/N=C/c3ccccc3F)c(=O)c2c1`: the EC50 in data set [1], in data set [2], in data set [3] and in data set [5] was > 18 µM each time. In data set [4], this compound had a CC50 at 96 h of 18 µM.

As to `COc1cc(/C=N/n2sc3ccccc3c2=O)ccc1O`, the EC50 in data set [1], in data set [2], in data set [3] and in data set [5] was > 15 µM in each case. In data set [4], this compound returned a CC50 at 96 h of 15 µM.

On to `O=c1c2ccccc2sn1/N=C/c1ccccc1O`, for which the EC50 in data set [1], in data set [2], in data set [3] and in data set [5] was > 18 µM throughout. Moreover, the CC50 at 96 h in data set [4] was 18 µM.

`O=c1c2ccccc2sn1/N=C/c1cccc([N+](=O)[O-])c1`: the EC50 was 36 µM in data set [1], 57 µM in data set [2], 11 µM in data set [3] and 13 µM in data set [5]. Further, the CC50 at 96 h in data set [4] was > 100 µM.

As to `Cc1ccc2sn(/N=C/c3cccc([N+](=O)[O-])c3)c(=O)c2c1`, the EC50 in data set [1] was 48 µM; in data set [2] it was 83 µM; in data set [3], 18 µM; in data set [5], 32 µM. The CC50 at 96 h in data set [4] was > 100 µM.

Regarding `Cc1ccc2sn(/N=C/c3ccc([N+](=O)[O-])cc3)c(=O)c2c1`, the EC50 is > 100 µM in data set [1], > 100 µM in data set [2], 72 µM in data set [3] and ≥ 100 µM in data set [5]. Also, in data set [4], the CC50 at 96 h was > 100 µM.

Turning to `Cc1ccc2sn(/N=C/c3ccccc3O)c(=O)c2c1`, the EC50 in data set [1], in data set [2], in data set [3] and in data set [5] was > 30 µM each time. The compound further had a CC50 at 96 h in data set [4] of 30 µM.

Consider `O=c1c2ccccc2sn1/N=C/c1cccc(Cl)c1`, for which the EC50 in data set [1] is 100 µM; in data set [2], ≥ 100 µM; in data set [3], 68 µM; in data set [5], ≥ 100 µM. For the same compound, in data set [4], the CC50 at 96 h was > 100 µM.

Turning to `O=c1c2ccccc2sn1/N=C/c1ccc(Cl)cc1`, the EC50 was > 26 µM in data set [1], > 26 µM in data set [2], 2.9 µM in data set [3] and ≥ 11 µM in data set [5]. Besides, the midpoint of cytotoxicity in data set [4], the CC50 at 96 h, lay at 26 µM.

Turning to `COc1ccc(/C=N/n2sc3ccccc3c2=O)cc1`, the EC50 in data set [1], in data set [2], in data set [3] and in data set [5] was > 19 µM in each case. The same compound displayed a CC50 at 96 h in data set [4] of 19 µM.

Turning to `O=c1c2ccccc2sn1/N=C/C=C/c1ccccc1`, the EC50 in data set [1], in data set [2], in data set [3] and in data set [5] was > 18 µM each time. Also, in data set [4], the midpoint of cytotoxicity, the CC50 at 96 h, lay at 18 µM.

In the case of `Cc1ccc2sn(/N=C/c3ccccc3)c(=O)c2c1`, the EC50 in data set [1] was ≥ 33 µM; in data set [2], > 44 µM; in data set [3], ≥ 33 µM; in data set [5], ≥ 33 µM. Besides, half-maximal cytotoxicity in data set [4] (CC50 at 96 h) was put at 44 µM.

Consider `O=c1c2ccccc2sn1/N=C/c1ccccc1`, for which the EC50 in data set [1] is 11 µM; in data set [2], > 17 µM; in data set [3], 8.6 µM; in data set [5] it was > 17 µM. The same compound gave a CC50 at 96 h in data set [4] of 17 µM.

In the case of `O=c1c2ccccc2sn1/N=C/c1ccccc1F`, the EC50 in data set [1] was ≥ 11 µM; in data set [2], > 20 µM; in data set [3], > 20 µM; in data set [5] it was > 20 µM. For the same compound, the CC50 at 96 h in data set [4] stood at 20 µM.

For `O=c1c2ccccc2sn1/N=C/c1ccc(F)cc1`, the EC50 in data set [1] was 4.4 µM; in data set [2], > 17 µM; in data set [3], ≥ 17 µM; in data set [5] it was > 17 µM. The CC50 at 96 h in data set [4] is 17 µM.

As to `O=c1c2ccccc2sn1/N=C/c1ccc(O)cc1O`, the EC50 in data set [1], in data set [2], in data set [3] and in data set [5] was > 21 µM in each case. The compound also showed a CC50 at 96 h in data set [4] of 21 µM.

Regarding `O=c1c2ccccc2sn1/N=C/c1ccc(O)c(O)c1`, the EC50 in data set [1], in data set [2], in data set [3] and in data set [5] was > 44 µM each time. In data set [4], the CC50 at 96 h was 44 µM.

`Cc1ccc2sn(/N=C/c3ccc(F)cc3)c(=O)c2c1`: the EC50 in data set [1] was > 15 µM; in data set [2] it was > 15 µM; in data set [3], 7.3 µM; in data set [5], > 15 µM. Also, the CC50 at 96 h in data set [4] was determined as 15 µM.

For `O=c1c2ccccc2sn1/N=C/c1ccc([N+](=O)[O-])cc1`, the EC50 was 45 µM in data set [1], 36 µM in data set [2], 33 µM in data set [3] and 29 µM in data set [5]. The CC50 at 96 h in data set [4] was > 100 µM.

`O=c1c2ccccc2sn1/N=C/c1ccc([N+](=O)[O-])cc1[N+](=O)[O-]`: the EC50 in data set [1], in data set [2] and in data set [3] was > 100 µM throughout. In addition, the 50% cytotoxic concentration (CC50) at 96 h in data set [4] is > 100 µM.

For the compound `Cc1ccc2sn(/N=C/c3ccccc3Cl)c(=O)c2c1`, the EC50 in data set [1] is 82 µM; in data set [2], > 100 µM; in data set [3], 79 µM; in data set [5] it was 100 µM. The CC50 at 96 h in data set [4] is > 100 µM.

As for `Cc1ccc2sn(/N=C/c3cccc(Cl)c3)c(=O)c2c1`, the concentration for a half-maximal effect (EC50) in data set [1] is > 59 µM; in data set [2], > 59 µM; in data set [3], 25 µM; in data set [5], > 59 µM. In addition, the CC50 at 96 h in data set [4] was 59 µM.

For `Cc1ccc2sn(/N=C/c3ccccc3[N+](=O)[O-])c(=O)c2c1`, the EC50 was > 100 µM in data set [1], > 100 µM in data set [2], 100 µM in data set [3] and > 100 µM in data set [5]. Moreover, the CC50 at 96 h in data set [4] was > 100 µM.

Consider `O=c1c2ccccc2sn1/N=C/c1ccc(O)cc1`, for which the concentration for a half-maximal effect (EC50) was > 18 µM in data set [1], > 18 µM in data set [2], 8.4 µM in data set [3] and > 18 µM in data set [5]. In addition, in data set [4], the CC50 at 96 h was found to be 18 µM.

On to `CCCCCCCCCCC/C=N/n1sc2ccccc2c1=O`, for which the EC50 in data set [1], in data set [2], in data set [3] and in data set [5] was > 17 µM each time. Also, the CC50 at 96 h in data set [4] was 17 µM.

`Cc1ccc2sn(/N=C/c3ccc(Cl)cc3)c(=O)c2c1`: the EC50 in data set [1] was determined as 24 µM; in data set [2], 33 µM; in data set [3], 11 µM; in data set [5], 22 µM. In data set [4], this compound showed a cytotoxic concentration (CC50) at 96 h of 57 µM.

As to `Cc1ccc2sn(/N=C/c3ccc([N+](=O)[O-])cc3[N+](=O)[O-])c(=O)c2c1`, the concentration for a half-maximal effect (EC50) in data set [1], in data set [2], in data set [3] and in data set [5] was > 100 µM in each case. For the same compound, in data set [4], the CC50 at 96 h was > 100 µM.

As to `O=c1c2ccccc2sn1/N=C/c1cccc(F)c1`, the EC50 in data set [1] is > 15 µM; in data set [2], > 15 µM; in data set [3], 9 µM; in data set [5], > 15 µM. In data set [4], the CC50 at 96 h was found to be 15 µM.

Regarding `O=c1c2ccccc2sn1/N=C/c1cccc(O)c1`, the EC50 in data set [1], in data set [2], in data set [3] and in data set [5] was > 15 µM in each case. The compound also had a CC50 at 96 h in data set [4] of 15 µM.

In the case of `O=c1c2ccccc2sn1/N=C/c1ccccc1[N+](=O)[O-]`, the EC50 in data set [1] is 19 µM; in data set [2] it was 33 µM; in data set [3] it was 20 µM; in data set [5] it was 20 µM. The compound further came in with a CC50 at 96 h in data set [4] of 68 µM.

As for `O=c1c2ccccc2sn1/N=C/c1ccccc1Cl`, the concentration giving a half-maximal response (EC50) in data set [1] was 20 µM; in data set [2] it was > 47 µM; in data set [3] it was 24 µM; in data set [5], 26 µM. This compound showed a half-maximal cytotoxic concentration (CC50) at 96 h in data set [4] of 47 µM.
